Series [1] concerns MRC5. Put plainly: Antiproliferative activity against human MRC5 cells by MTT assay. It counts as cell-based. Summed up:
(§1)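 Cells were grown in medium with 10% heat-inactivated FBS, penicillin G and streptomycin, and were plated in 96-well plates. One day after seeding, they were exposed for 72 h to 0–100 µM compound (DMSO stock diluted in complete medium, final DMSO 1%). Viability was read by MTT reduction. IC50 values came from fitting the dose-response curves to a sigmoidal model.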
Background: Tetrazolium dyes change colour on reduction, which living cells bring about.

Series [2] in a line: Antiproliferative activity against human CCL171 cells by MTT assay. Type of series: cell-based. Summed up:
as §1

Series [3] relates to AGS. Nature of the series: Antiproliferative activity against human AGS cells by MTT assay. Type of series: functional, cell-based. The method, boiled down:
as §1

Series [4] is described as follows: Antiproliferative activity against human CRL1739 cells by MTT assay. It counts as functional, cell-based. The method, boiled down: as §1
Series [5] relates to SK-MES-1. Nature of the series: Antiproliferative activity against human SKMES1 cells by MTT assay. Type of series: functional, cell-based. The method, boiled down: as §1
The subject of series [6] is HTB-58. Nature of the series: (§2) Antiproliferative activity against human HTB-58 cells by MTT assay. Type of series: functional, cell-based. The method, boiled down: as §1
In series [7] the test system is J82. Nature of the series: Antiproliferative activity against human J82 cells by MTT assay. Type of series: functional, cell-based. The method, boiled down: as §1
Series [8] has as its system HTB-1. Put plainly: (§3) Antiproliferative activity against human HTB-1 cells by MTT assay. Type of series: functional, cell-based. Summed up:
as §1

A short description of series [9]: as §2. Type of series: functional, cell-based. The method, boiled down: as §1
Series [10] can be described thus: as §3. Type of series: functional, cell-based. The method, boiled down:
as §1

Twelve molecules from ChEMBL document CHEMBL1649338, “Synthesis of lakshminine and antiproliferative testing of related oxoisoaporphines” (J Nat Prod, 2010) can be followed below.

SMILES strings stand for the structures. Calls of active or inactive are those of the source. The rule behind the calls is not given here.

For the molecule `COc1cc2c3c(nccc3c1[N+](=O)[O-])-c1ccccc1C2=O`, the Activity result in [1] and in series [2] was “Non-toxic” in each case. Besides, the half-inhibitory concentration (IC50) in series [3] and in [4] was 4500 nM each time. The outcome in series [5], in series [6], in [7] and in series [8] was inactive.

For `COc1cc2c3c(c1[N+](=O)[O-])CCN=C3c1ccccc1C2=O`, the 50% inhibitory concentration (IC50) in series [3], in series [4], in series [5], in series [9], in [7] and in [10] was over 2090 nM throughout.

For the molecule `COc1cc2ccnc3c2c(c1N)C(=O)c1ccccc1-3` [LAKSHMININE], the concentration for half-maximal inhibition (IC50) in series [3], in series [4], in series [5], in [9], in series [7] and in series [10] was over 2090 nM each time.

`COc1cc2c3c(nccc3c1N)-c1ccccc1C2=O`: the 50% inhibitory concentration (IC50) in [3], in series [4], in series [5], in series [9], in series [7] and in [10] was over 2090 nM in each case.

On to `COc1cc2c3c(nccc3c1)-c1ccccc1C2=O`, for which the IC50 in [3], in series [4], in series [5], in series [9], in [7] and in [10] was over 2090 nM throughout.

`COc1cc2c3c(c1)C(=O)c1ccccc1C3=NCC2`: the IC50 in series [3], in series [4], in series [5], in series [9], in series [7] and in [10] was over 2090 nM throughout.

For the molecule `COc1ccc2c(c1)C(=O)c1c(NCCc3ccc(O)cc3)c(OC)cc3ccnc-2c13` [DAURIOXOISOPORPHINE A], the IC50 in series [3], in series [4], in series [5], in series [9], in series [7] and in [10] was over 3000 nM throughout.

As for `COc1cc2c3c(c1[N+](=O)[O-])C(=O)c1ccccc1C3=NCC2`, the IC50 in [3], in [4], in [5], in series [9], in [7] and in [10] was over 2090 nM throughout.

On to `COc1ccc2c(c1)C(=O)c1c(N)c(OC)c(OC)c3ccnc-2c13` [DAURIOXOISOPORPHINE B], for which the IC50 in series [3], in [4], in [5], in [9], in [7] and in series [10] was over 3000 nM each time.

With `COc1ccc2c(c1)C(=O)c1c(NCCc3ccc(O)cc3)c(OC)c(OC)c3ccnc-2c13` [TYRAMINOPORPINE], the half-maximal inhibitory concentration (IC50) in [3], in series [4], in series [5], in series [9], in [7] and in [10] was over 2090 nM throughout.

For the molecule `COc1cc2ccnc3c2c(c1[N+](=O)[O-])C(=O)c1ccccc1-3`, the IC50 in [3], in series [4], in [5], in series [9], in series [7] and in series [10] was over 2090 nM each time.

With `CNc1c(OC)cc2ccnc3c2c1C(=O)c1cc(OC)ccc1-3` [DAURIOXOISOAPORPHINE C], the IC50 in series [3], in series [4], in series [5], in series [9], in series [7] and in series [10] was over 2090 nM in each case.
